Where only a bound is given, the exact number is not on record here.

The target in one data set is Thymidine phosphorylase (Escherichia coli K-12) (UniProt P07650). Description: In vitro percent of phosphorolysis after incubation with Escherichia coli thymidine phosphorylase for 10 min at 37 degree C. In kind it is functional.
Sequence of Thymidine phosphorylase (Escherichia coli K-12) (P07650 whole entry, looked up): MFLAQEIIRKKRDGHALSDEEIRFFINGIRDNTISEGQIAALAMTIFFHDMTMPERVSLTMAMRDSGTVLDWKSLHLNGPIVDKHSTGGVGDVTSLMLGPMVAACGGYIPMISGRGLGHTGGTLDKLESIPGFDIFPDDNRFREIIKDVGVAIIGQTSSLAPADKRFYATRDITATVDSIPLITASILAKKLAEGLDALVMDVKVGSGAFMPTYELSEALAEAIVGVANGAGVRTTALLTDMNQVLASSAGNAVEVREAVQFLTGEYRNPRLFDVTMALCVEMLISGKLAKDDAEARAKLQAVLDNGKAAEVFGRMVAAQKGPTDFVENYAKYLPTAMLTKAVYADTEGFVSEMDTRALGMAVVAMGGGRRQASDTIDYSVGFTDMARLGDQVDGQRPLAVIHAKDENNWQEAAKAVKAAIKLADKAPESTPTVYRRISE
Conditions: not given
The method, boiled down: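 E. coli thymidine phosphorylase diluted in 10 mM Tris-HCl pH 7.3 with EDTA, plus 100 mM KH2PO4 pH 7.1 (stock), prewarmed to 37 °C. Substrate added, 10 min at 37 °C, stopped with ice-cold methanol, spun. HPLC-UV at 230 nm tracked substrate loss or appearance of base. Thymidine used as control substrate; each run at least twice.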
`Cc1cn([C@H]2C[C@H](O)[C@@H](CO)O2)c(=O)[nH]c1=O` gave a Phosphorolysis of 72%.
As for `CO[C@H]1N(C2CC(N=[N+]=[N-])C(CO)O2)C(=O)NC(=O)[C@]1(C)I` (stereo partly drawn), the Phosphorolysis was found to be 0%.
The compound `Cc1cn([C@H]2C[C@H](N=[N+]=[N-])[C@@H](CO)O2)c(=O)[nH]c1=O` [ZIDOVUDINE] had a Phosphorolysis of 0%.
The compound `CO[C@@H]1N(C2CC(N=[N+]=[N-])C(CO)O2)C(=O)NC(=O)[C@@]1(C)I` (stereo partly drawn) came in with a Phosphorolysis of 0%.
Still for that read-out and setting: as for `CO[C@H]1N(C2CC(N=[N+]=[N-])C(CO)O2)C(=O)NC(=O)[C@@]1(C)Cl` (stereo partly drawn), the figure is 0%; as for `CCO[C@H]1N(C2CC(N=[N+]=[N-])C(CO)O2)C(=O)NC(=O)[C@]1(C)Br` (stereo partly drawn), 0%.
`CO[C@@H]1N(C2CC(N=[N+]=[N-])C(CO)O2)C(=O)NC(=O)[C@@]1(C)Br` (stereo partly drawn) gave a Phosphorolysis of 0%.
On the same count and under the same terms, as for `CO[C@H]1N(C2CC(N=[N+]=[N-])C(CO)O2)C(=O)NC(=O)[C@]1(C)Cl` (stereo partly drawn), the figure is 0%.
In turn, `CO[C@H]1N(C2CC(N=[N+]=[N-])C(CO)O2)C(=O)NC(=O)[C@]1(C)Br` (stereo partly drawn) registered a Phosphorolysis of 0%.
Still for that read-out and setting: for `CCO[C@@H]1N(C2CC(N=[N+]=[N-])C(CO)O2)C(=O)NC(=O)[C@@]1(C)Br` (stereo partly drawn) the value was 0%.
Consider `CO[C@@H]1N(C2CC(N=[N+]=[N-])C(CO)O2)C(=O)NC(=O)[C@@]1(C)Cl` (stereo partly drawn), for which the Phosphorolysis was 0%.

Tested on in another data set: not listed separately
Description: Therapeutic index of IC50 to EC50. To be noted: read-out: TI. The method, boiled down: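 TI = IC50/EC50, both from the NCI CEM cell screen. IC50 is the drug concentration giving 50% survival of uninfected untreated controls. EC50 is the concentration giving 50% survival of HIV-1-infected cells relative to uninfected untreated controls.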
In the case of `CO[C@H]1N(C2CC(N=[N+]=[N-])C(CO)O2)C(=O)NC(=O)[C@]1(C)I` (stereo partly drawn), the selectivity ratio came out at 5900.
For `Cc1cn([C@H]2C[C@H](N=[N+]=[N-])[C@@H](CO)O2)c(=O)[nH]c1=O` [ZIDOVUDINE], the selectivity ratio is more than 10000.
Same read-out and setting: as for `CO[C@@H]1N(C2CC(N=[N+]=[N-])C(CO)O2)C(=O)NC(=O)[C@@]1(C)I` (stereo partly drawn), the figure is 1250; as for `CCO[C@H]1N(C2CC(N=[N+]=[N-])C(CO)O2)C(=O)NC(=O)[C@]1(C)Br` (stereo partly drawn), 2740.
Consider `CO[C@@H]1N(C2CC(N=[N+]=[N-])C(CO)O2)C(=O)NC(=O)[C@@]1(C)Br` (stereo partly drawn), for which the selectivity ratio is 152.
Turning to `CO[C@H]1N(C2CC(N=[N+]=[N-])C(CO)O2)C(=O)NC(=O)[C@]1(C)Br` (stereo partly drawn), the selectivity ratio was determined as 5260.
For `CCO[C@@H]1N(C2CC(N=[N+]=[N-])C(CO)O2)C(=O)NC(=O)[C@@]1(C)Br` (stereo partly drawn), the selectivity ratio stood at 937.

Another data set concerns CCRF-CEM. Kind of data set: Inhibitory concentration (cytotoxic activity) which results in a 50% survival of […]. Conditions: Homo sapiens. In kind it is functional, cell-based. The method, boiled down: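 Cytotoxicity run in the NCI AIDS screening program on CEM T4 lymphocytes alongside the anti-HIV test. IC50 = drug concentration giving 50% survival of uninfected untreated control cells. AZT control tested concurrently.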
In turn, `CO[C@H]1N(C2CC(N=[N+]=[N-])C(CO)O2)C(=O)NC(=O)[C@]1(C)I` (stereo partly drawn) had an IC50 of 18.7 µM.
`CO[C@@H]1N(C2CC(N=[N+]=[N-])C(CO)O2)C(=O)NC(=O)[C@@]1(C)I` (stereo partly drawn) showed an IC50 of 6.42 µM.
On the same count and under the same terms, as for `CCO[C@H]1N(C2CC(N=[N+]=[N-])C(CO)O2)C(=O)NC(=O)[C@]1(C)Br` (stereo partly drawn), the figure is 18.5 µM; as for `CO[C@@H]1N(C2CC(N=[N+]=[N-])C(CO)O2)C(=O)NC(=O)[C@@]1(C)Br` (stereo partly drawn), 42.5 µM.
In turn, `CO[C@H]1N(C2CC(N=[N+]=[N-])C(CO)O2)C(=O)NC(=O)[C@]1(C)Br` (stereo partly drawn) gave an IC50 of 17.2 µM.
Compound `CCO[C@@H]1N(C2CC(N=[N+]=[N-])C(CO)O2)C(=O)NC(=O)[C@@]1(C)Br` (stereo partly drawn) yielded an IC50 of 22.2 µM. The IC50 values of the last two compounds are within 1.5-fold of each other.

Molecular target in the next data set: not listed separately
Kind of data set: Effective concentration in vitro against HIV-1-infected CEM cells relative to uninfected untreated controls. To be noted: ccrf-cem.
With `Cc1cn([C@H]2C[C@H](N=[N+]=[N-])[C@@H](CO)O2)c(=O)[nH]c1=O` [ZIDOVUDINE], the half-maximal effective concentration (EC50) is 0.003 µM.

The species entered for another data set is Mus musculus. Kind of data set: In vitro percent of 3''-azido-3''-deoxythymidine (AZT) formed upon incubation with mouse liver homogenate for 30 min at 37 degree C. It counts as functional.
Conditions: not given
The method, boiled down: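 Livers of three Balb/c mice homogenized in 0.1 M Tris pH 8.2, spun at 49000g for 2 h at 4 °C; supernatant (soluble enzyme fraction) used. Compound (1 mg/mL stock) incubated with the fraction 30 min at 37 °C, mixed with equal volume methanol, centrifuged. Supernatant dried and redissolved; AZT quantified by HPLC, UV 230 and 265 nm.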
`CO[C@H]1N(C2CC(N=[N+]=[N-])C(CO)O2)C(=O)NC(=O)[C@]1(C)I` (stereo partly drawn) yielded an AZT formation of 79%.
As to `CO[C@@H]1N(C2CC(N=[N+]=[N-])C(CO)O2)C(=O)NC(=O)[C@@]1(C)I` (stereo partly drawn), the AZT formation is 96%.
With `CO[C@H]1N(C2CC(N=[N+]=[N-])C(CO)O2)C(=O)NC(=O)[C@@]1(C)Cl` (stereo partly drawn), the AZT formation was determined as 0%.
With `CO[C@@H]1N(C2CC(N=[N+]=[N-])C(CO)O2)C(=O)NC(=O)[C@@]1(C)Br` (stereo partly drawn), the AZT formation was determined as 44%.
The compound `CO[C@H]1N(C2CC(N=[N+]=[N-])C(CO)O2)C(=O)NC(=O)[C@]1(C)Cl` (stereo partly drawn) gave an AZT formation of 0%.
On the same count and under the same terms, for `CO[C@H]1N(C2CC(N=[N+]=[N-])C(CO)O2)C(=O)NC(=O)[C@]1(C)Br` (stereo partly drawn) the value was 26%.
Take `CO[C@@H]1N(C2CC(N=[N+]=[N-])C(CO)O2)C(=O)NC(=O)[C@@]1(C)Cl` (stereo partly drawn): the AZT formation was determined as 0%.

A further data set is filed under the species Mus musculus. Kind of data set: In vitro percent of 3''-azido-3''-deoxythymidine (AZT) formed upon incubation with mouse blood for 10 min at 37 degree C. In kind it is functional.
Conditions: not given
The method, boiled down: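 Heparinized mouse blood from cardiac puncture mixed 1:1 by volume with compound (1 mg/mL stock in water). Incubated 10 min at 37 °C, quenched with ice-cold methanol, 10 min on ice, then centrifuged. Supernatant dried under N2 and redissolved in methanol; AZT quantified by HPLC-UV at 230/265 nm.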
On to `CO[C@H]1N(C2CC(N=[N+]=[N-])C(CO)O2)C(=O)NC(=O)[C@]1(C)I` (stereo partly drawn), for which the AZT formation came out at 100%.
Consider `CO[C@@H]1N(C2CC(N=[N+]=[N-])C(CO)O2)C(=O)NC(=O)[C@@]1(C)I` (stereo partly drawn), for which the AZT formation turned out to be 100%.
`CO[C@H]1N(C2CC(N=[N+]=[N-])C(CO)O2)C(=O)NC(=O)[C@@]1(C)Cl` (stereo partly drawn): the AZT formation was 0%.
Take `CO[C@@H]1N(C2CC(N=[N+]=[N-])C(CO)O2)C(=O)NC(=O)[C@@]1(C)Br` (stereo partly drawn): the AZT formation turned out to be 88%.
The compound `CO[C@H]1N(C2CC(N=[N+]=[N-])C(CO)O2)C(=O)NC(=O)[C@]1(C)Cl` (stereo partly drawn) had an AZT formation of 0%.
The compound `CO[C@H]1N(C2CC(N=[N+]=[N-])C(CO)O2)C(=O)NC(=O)[C@]1(C)Br` (stereo partly drawn) returned an AZT formation of 59%.
`CO[C@@H]1N(C2CC(N=[N+]=[N-])C(CO)O2)C(=O)NC(=O)[C@@]1(C)Cl` (stereo partly drawn) showed an AZT formation of 0%.

Tested on in another data set: not listed separately
Kind of data set: Regeneration of the 5,6-Olefinic bond was measured as percent of 3''-azido-3''-deoxythymidine (AZT) formed upon incubation with Glutathione for 30 min at 37 degree C. In kind it is functional.
Conditions: not given
The method in brief:
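Compound incubated with reduced glutathione at a compound:GSH mole ratio of 1:2 (1:5 for some analogs) in phosphate buffer pH 7.4 at 37 °C, for times up to 24 h. AZT formed quantified by HPLC, UV 230 nm (dihydro compound) and 265 nm (AZT), water:methanol 7:3 eluent.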
Compound `CO[C@H]1N(C2CC(N=[N+]=[N-])C(CO)O2)C(=O)NC(=O)[C@]1(C)I` (stereo partly drawn) registered an AZT formation of 100%.
Compound `CO[C@@H]1N(C2CC(N=[N+]=[N-])C(CO)O2)C(=O)NC(=O)[C@@]1(C)I` (stereo partly drawn) registered an AZT formation of 100%.
`CO[C@H]1N(C2CC(N=[N+]=[N-])C(CO)O2)C(=O)NC(=O)[C@@]1(C)Cl` (stereo partly drawn) showed an AZT formation of 0%.
In turn, `CCO[C@H]1N(C2CC(N=[N+]=[N-])C(CO)O2)C(=O)NC(=O)[C@]1(C)Br` (stereo partly drawn) registered an AZT formation of 100%.
Regarding `CO[C@@H]1N(C2CC(N=[N+]=[N-])C(CO)O2)C(=O)NC(=O)[C@@]1(C)Br` (stereo partly drawn), the AZT formation stood at 77%.
`CO[C@H]1N(C2CC(N=[N+]=[N-])C(CO)O2)C(=O)NC(=O)[C@]1(C)Cl` (stereo partly drawn): the AZT formation came to 0%.
On the same count and under the same terms, as for `CO[C@H]1N(C2CC(N=[N+]=[N-])C(CO)O2)C(=O)NC(=O)[C@]1(C)Br` (stereo partly drawn), the figure is 80%; as for `CCO[C@@H]1N(C2CC(N=[N+]=[N-])C(CO)O2)C(=O)NC(=O)[C@@]1(C)Br` (stereo partly drawn), 85%.
`CO[C@@H]1N(C2CC(N=[N+]=[N-])C(CO)O2)C(=O)NC(=O)[C@@]1(C)Cl` (stereo partly drawn) yielded an AZT formation of 0%.

Usually IC50 stands for the concentration that inhibits the measured activity by half. One may read the EC50 as the concentration that produces a half-maximal response. High values mean a less potent agent, low ones a more potent agent.
